From ChEMBL document CHEMBL4411287, “Discovery and optimization of a series of 3-substituted indazole derivatives as multi-target kinase inhibitors for the treatment of lung squamous cell carcinoma” (Eur J Med Chem, 2019)

How the values were obtained:
[1] = target: Platelet-derived growth factor receptor alpha (Homo sapiens) (UniProt P16234); assay: Inhibition of PDGFR-alpha (unknown origin) at 1000 nM relative to control
Summary of the method: (§1)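 Purified recombinant kinase domains run in ELISA on precoated poly(Glu,Tyr) 4:1 (20 µg/mL) with 10 µM ATP in 50 mM HEPES pH 7.4, 50 mM MgCl2, 0.5 mM MnCl2, 0.2 mM Na3VO4, 1 mM DTT; 1% DMSO control; 60 min at 37 °C. Phosphotyrosine read by PY99 antibody, HRP anti-mouse IgG, OPD/H2O2 at 490 nm; inhibition = [1−A490/A490control]×100%; two separate experiments.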

[2] = target: Platelet-derived growth factor receptor alpha (Homo sapiens) (UniProt P16234); assay: Inhibition of PDGFR-alpha (unknown origin) at 100 nM relative to control; summary of the method: as §1
[3] = target: Tyrosine-protein kinase JAK1 (Homo sapiens) (UniProt P23458); assay: Inhibition of JAK1 (unknown origin) at 10 nM relative to control; summary of the method: as §1
[4] = target: Angiopoietin-1 receptor (Homo sapiens) (UniProt Q02763); assay: Inhibition of Tie-2 (unknown origin) at 1000 nM relative to control
Summary of the method: (§2)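 ELISA with purified recombinant kinase on plates precoated with poly(Glu,Tyr) 4:1 at 20 µg/mL. ATP 10 µM in HEPES pH 7.4 buffer with MgCl2, MnCl2, Na3VO4 and DTT. Run 60 min at 37 °C. Detected with anti-phosphotyrosine PY99, HRP secondary antibody and o-phenylenediamine, read at 490 nm. Inhibition % = [1 − A490/A490 control]×100. 1% DMSO as negative control.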

[5] = target: Macrophage colony-stimulating factor 1 receptor (Homo sapiens) (UniProt P07333); assay: Inhibition of CSF-1R (unknown origin) at 100 nM relative to control
[6] = Half life in ICR(CD-1) mouse at 10 mg/kg, po administered via gavage by triple quadrupole mass spectrometric analysis; assay type: ADME, organism-based; conditions: in vivo
Summary of the method: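 Oral gavage at 1 mg/mL in 1% Tween80/water to male ICR mice (18-22 g, n=3). Plasma sampled at 0.25, 0.5, 1, 2, 4, 8 and 24 h, protein precipitated with methanol:acetonitrile (1:1) containing internal standard, and quantified by UPLC-triple quadrupole MS. AUC and MRT were taken from per-animal time-concentration curves. Cmax is the maximum plasma level and Tmax the time to reach it.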

[7] = target: Fibroblast growth factor receptor 2 (Homo sapiens) (UniProt P21802); assay: Inhibition of FGFR2 (unknown origin) at 10 nM relative to control; summary of the method: as §1
[8] = target: Cyclin-dependent kinase 6 (Homo sapiens) (UniProt Q00534); assay: Inhibition of CDK6 (unknown origin) at 1000 nM relative to control
[9] = target: Mitogen-activated protein kinase 1 (Homo sapiens) (UniProt P28482); assay: Inhibition of ERK2 (unknown origin) at 100 nM relative to control
[10] = target: Tyrosine-protein kinase receptor UFO (Homo sapiens) (UniProt P30530); assay: Inhibition of AXL (unknown origin) at 10 nM relative to control
[11] = target: Platelet-derived growth factor receptor beta (Homo sapiens) (UniProt P09619); assay: Inhibition of PDGFR-beta (unknown origin) at 100 nM relative to control; summary of the method: as §1
[12] = target: Mitogen-activated protein kinase 3 (Homo sapiens) (UniProt P27361); assay: Inhibition of ERK1 (unknown origin) at 1000 nM relative to control
[13] = target: Proto-oncogene tyrosine-protein kinase Src (Homo sapiens) (UniProt P12931); assay: Inhibition of c-Src (unknown origin) at 100 nM relative to control; summary of the method: as §2
[14] = target: Insulin-like growth factor 1 receptor (Homo sapiens) (UniProt P08069); assay: Inhibition of IGF1R (unknown origin) at 100 nM relative to control; summary of the method: as §1
[15] = target: T1, Ephrin type-B receptor 2 (Homo sapiens) (UniProt P29323); assay: Inhibition of EPH-B2 (unknown origin) at 1000 nM relative to control; summary of the method: as §1
T1 sequence (whole entry): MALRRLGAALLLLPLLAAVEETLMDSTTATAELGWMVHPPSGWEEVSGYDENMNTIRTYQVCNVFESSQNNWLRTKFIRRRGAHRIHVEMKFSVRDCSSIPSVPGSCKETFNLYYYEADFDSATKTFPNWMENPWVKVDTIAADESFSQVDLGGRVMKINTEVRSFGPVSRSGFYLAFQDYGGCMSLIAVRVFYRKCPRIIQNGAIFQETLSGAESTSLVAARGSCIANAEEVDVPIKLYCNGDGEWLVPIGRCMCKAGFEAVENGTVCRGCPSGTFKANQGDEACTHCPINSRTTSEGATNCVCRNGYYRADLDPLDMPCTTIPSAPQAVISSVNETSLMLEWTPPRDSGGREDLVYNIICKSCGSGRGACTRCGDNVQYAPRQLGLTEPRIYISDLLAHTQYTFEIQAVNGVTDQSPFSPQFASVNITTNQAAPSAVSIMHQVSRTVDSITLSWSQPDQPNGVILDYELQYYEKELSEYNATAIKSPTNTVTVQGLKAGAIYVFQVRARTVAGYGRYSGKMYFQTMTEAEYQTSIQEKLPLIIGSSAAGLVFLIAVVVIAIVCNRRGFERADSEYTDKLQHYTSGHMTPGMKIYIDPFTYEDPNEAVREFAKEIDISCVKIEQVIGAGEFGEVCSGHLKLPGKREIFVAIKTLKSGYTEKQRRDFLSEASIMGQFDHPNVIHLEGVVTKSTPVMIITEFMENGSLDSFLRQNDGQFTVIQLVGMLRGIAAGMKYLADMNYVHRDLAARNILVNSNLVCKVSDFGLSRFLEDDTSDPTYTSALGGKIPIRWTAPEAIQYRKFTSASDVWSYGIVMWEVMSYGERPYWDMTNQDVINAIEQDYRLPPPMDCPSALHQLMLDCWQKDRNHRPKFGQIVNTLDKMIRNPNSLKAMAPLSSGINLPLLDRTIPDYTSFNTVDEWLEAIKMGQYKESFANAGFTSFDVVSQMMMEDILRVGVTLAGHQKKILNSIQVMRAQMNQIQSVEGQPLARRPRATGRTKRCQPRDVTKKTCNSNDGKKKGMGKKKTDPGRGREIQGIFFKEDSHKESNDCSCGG

[16] = target: Tyrosine-protein kinase JAK2 (Homo sapiens) (UniProt O60674); assay: Inhibition of JAK2 (unknown origin) at 1000 nM relative to control; summary of the method: as §1
[17] = target: Cyclin-dependent kinase 4 (Homo sapiens) (UniProt P11802); assay: Inhibition of CDK4 (unknown origin) at 10 nM relative to control
[18] = target: Ephrin type-A receptor 2 (Homo sapiens) (UniProt P29317); assay: Inhibition of EPH-A2 (unknown origin) at 100 nM relative to control; summary of the method: as §1

Sequence of Platelet-derived growth factor receptor alpha (Homo sapiens) (P16234 whole entry, the tested form may be a part): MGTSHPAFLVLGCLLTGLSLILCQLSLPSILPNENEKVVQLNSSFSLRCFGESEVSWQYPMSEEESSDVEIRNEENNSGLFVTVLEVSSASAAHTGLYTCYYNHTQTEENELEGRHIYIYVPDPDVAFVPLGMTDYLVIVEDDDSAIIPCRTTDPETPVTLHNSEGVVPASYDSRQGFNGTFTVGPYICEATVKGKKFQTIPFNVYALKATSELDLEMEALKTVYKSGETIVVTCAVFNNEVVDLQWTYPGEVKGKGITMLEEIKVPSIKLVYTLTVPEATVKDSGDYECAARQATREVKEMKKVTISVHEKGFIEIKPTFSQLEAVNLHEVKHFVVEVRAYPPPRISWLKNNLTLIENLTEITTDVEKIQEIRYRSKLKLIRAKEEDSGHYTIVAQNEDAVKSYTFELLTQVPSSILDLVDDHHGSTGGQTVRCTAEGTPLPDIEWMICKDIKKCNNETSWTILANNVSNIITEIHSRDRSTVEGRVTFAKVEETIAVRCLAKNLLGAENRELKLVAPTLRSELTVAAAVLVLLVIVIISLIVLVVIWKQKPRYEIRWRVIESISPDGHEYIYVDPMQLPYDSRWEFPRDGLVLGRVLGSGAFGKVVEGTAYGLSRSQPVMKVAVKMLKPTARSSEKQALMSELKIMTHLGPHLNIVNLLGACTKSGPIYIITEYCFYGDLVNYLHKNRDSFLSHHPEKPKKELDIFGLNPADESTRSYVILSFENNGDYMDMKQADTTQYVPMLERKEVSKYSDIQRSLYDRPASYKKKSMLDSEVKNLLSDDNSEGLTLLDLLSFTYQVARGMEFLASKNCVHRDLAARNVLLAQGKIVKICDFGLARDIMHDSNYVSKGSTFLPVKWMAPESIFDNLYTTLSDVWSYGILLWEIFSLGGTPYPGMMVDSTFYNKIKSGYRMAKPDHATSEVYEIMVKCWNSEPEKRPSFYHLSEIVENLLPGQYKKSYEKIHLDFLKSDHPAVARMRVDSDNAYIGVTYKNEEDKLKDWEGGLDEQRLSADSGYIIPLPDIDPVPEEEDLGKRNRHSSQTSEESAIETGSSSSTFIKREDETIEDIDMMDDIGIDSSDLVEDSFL
Sequence of Proto-oncogene tyrosine-protein kinase Src (Homo sapiens) (P12931 2-536 limits assumed): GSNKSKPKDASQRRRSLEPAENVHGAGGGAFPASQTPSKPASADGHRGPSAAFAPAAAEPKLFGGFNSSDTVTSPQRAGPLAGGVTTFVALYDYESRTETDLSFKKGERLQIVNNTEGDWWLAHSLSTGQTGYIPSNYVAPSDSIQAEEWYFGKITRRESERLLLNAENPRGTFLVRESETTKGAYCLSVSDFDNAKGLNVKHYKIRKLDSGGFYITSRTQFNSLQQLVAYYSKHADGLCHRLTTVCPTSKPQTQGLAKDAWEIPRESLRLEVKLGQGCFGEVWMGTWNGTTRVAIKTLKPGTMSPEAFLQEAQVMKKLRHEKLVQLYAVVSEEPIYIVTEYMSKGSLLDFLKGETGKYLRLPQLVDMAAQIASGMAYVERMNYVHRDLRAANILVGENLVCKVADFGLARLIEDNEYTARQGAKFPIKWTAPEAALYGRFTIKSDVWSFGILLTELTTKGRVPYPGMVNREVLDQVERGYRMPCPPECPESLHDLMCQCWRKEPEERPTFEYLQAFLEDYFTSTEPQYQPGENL
Sequence of Cyclin-dependent kinase 6 (Homo sapiens) (Q00534 whole entry): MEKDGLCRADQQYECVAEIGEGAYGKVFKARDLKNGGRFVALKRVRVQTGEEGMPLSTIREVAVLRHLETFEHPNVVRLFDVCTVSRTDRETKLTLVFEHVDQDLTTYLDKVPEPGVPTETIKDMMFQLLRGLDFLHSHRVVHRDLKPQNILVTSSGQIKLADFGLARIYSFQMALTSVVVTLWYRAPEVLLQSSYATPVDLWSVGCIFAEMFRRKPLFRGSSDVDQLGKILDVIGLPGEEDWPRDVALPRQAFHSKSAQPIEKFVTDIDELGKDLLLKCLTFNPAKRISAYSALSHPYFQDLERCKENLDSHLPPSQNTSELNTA
Sequence of Tyrosine-protein kinase receptor UFO (Homo sapiens) (P30530 whole entry): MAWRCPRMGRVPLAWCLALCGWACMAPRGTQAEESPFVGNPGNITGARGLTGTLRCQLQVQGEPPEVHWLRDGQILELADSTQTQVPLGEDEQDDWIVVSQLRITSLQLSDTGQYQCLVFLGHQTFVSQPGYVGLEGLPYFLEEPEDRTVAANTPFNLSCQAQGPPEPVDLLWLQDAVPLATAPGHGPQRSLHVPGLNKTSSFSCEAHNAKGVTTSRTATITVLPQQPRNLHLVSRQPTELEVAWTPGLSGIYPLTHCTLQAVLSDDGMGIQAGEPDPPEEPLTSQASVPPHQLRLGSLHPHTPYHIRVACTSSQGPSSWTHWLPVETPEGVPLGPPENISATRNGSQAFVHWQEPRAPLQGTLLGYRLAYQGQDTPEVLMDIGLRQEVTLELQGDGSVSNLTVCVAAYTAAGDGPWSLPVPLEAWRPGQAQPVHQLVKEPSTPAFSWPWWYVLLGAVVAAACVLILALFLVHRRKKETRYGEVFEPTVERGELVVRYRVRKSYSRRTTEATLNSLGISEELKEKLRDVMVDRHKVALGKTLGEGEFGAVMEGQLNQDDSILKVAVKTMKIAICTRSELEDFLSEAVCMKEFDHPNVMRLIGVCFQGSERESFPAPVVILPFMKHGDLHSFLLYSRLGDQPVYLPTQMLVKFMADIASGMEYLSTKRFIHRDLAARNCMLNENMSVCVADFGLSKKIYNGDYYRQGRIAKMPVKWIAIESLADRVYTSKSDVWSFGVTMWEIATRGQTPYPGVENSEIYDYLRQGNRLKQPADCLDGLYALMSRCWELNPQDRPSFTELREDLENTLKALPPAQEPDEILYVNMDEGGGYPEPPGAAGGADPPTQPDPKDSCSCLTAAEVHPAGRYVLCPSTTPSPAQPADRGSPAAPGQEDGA
Sequence of Platelet-derived growth factor receptor beta (Homo sapiens) (P09619 whole entry): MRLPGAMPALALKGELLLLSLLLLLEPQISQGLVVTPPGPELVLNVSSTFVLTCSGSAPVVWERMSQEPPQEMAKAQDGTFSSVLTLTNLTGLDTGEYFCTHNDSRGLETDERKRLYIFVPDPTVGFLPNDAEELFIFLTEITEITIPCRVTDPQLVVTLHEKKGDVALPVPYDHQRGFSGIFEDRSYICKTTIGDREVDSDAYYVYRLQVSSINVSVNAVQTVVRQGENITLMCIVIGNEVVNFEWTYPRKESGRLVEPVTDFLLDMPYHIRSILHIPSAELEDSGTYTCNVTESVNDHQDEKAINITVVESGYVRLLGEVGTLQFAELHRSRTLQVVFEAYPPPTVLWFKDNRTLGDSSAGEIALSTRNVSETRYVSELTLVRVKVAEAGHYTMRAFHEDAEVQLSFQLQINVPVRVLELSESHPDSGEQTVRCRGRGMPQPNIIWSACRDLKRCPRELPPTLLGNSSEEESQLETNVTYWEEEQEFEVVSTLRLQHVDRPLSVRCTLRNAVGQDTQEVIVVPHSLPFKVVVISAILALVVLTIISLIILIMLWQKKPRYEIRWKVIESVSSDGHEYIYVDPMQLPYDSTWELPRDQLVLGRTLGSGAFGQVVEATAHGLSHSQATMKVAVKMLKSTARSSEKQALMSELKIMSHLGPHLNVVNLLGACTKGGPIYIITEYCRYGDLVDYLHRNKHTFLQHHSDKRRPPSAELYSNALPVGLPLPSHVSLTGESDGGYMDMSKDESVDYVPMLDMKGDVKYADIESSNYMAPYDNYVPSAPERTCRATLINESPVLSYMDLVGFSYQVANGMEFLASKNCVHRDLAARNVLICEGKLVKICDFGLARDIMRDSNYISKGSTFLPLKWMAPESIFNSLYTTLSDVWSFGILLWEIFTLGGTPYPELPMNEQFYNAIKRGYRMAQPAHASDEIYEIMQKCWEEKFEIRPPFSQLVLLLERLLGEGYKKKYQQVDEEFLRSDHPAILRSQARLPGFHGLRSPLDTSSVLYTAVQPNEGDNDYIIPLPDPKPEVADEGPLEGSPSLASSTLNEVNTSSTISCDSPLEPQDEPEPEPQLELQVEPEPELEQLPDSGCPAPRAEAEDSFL
Sequence of Mitogen-activated protein kinase 1 (Homo sapiens) (P28482 whole entry): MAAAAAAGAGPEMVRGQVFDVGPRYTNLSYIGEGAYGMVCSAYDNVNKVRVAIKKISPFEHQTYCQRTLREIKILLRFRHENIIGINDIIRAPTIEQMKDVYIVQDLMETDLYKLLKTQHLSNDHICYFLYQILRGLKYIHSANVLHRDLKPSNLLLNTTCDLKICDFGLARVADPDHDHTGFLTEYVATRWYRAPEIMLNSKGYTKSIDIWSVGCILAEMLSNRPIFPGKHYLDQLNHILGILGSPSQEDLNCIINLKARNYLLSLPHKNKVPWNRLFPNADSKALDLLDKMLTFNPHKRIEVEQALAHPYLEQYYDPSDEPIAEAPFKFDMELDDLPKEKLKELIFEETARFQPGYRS
Sequence of Mitogen-activated protein kinase 3 (Homo sapiens) (P27361 whole entry): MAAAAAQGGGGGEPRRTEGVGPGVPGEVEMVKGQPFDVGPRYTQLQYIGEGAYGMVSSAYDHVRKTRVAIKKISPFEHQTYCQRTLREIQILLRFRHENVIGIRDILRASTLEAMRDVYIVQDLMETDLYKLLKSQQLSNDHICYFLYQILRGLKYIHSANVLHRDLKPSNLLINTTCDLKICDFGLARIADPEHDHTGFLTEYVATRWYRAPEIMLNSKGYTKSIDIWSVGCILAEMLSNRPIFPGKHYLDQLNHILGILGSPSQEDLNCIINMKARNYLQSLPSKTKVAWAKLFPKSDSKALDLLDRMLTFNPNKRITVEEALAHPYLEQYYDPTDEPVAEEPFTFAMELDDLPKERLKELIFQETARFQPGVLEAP
Sequence of Cyclin-dependent kinase 4 (Homo sapiens) (P11802 whole entry): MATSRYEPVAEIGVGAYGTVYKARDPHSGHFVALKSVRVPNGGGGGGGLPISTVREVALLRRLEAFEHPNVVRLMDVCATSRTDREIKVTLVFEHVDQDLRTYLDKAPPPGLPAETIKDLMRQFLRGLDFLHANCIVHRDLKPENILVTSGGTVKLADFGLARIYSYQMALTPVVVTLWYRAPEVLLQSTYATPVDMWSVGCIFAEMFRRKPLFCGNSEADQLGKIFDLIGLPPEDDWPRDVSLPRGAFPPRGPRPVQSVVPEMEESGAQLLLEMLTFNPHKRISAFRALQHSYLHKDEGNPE

An inhibition [1] of 100%, an inhibition [2] of 75.7% and an inhibition [3] of 0.2% were found for `Cc1ccc(C(=O)Nc2cccc(C(F)(F)F)c2)cc1-c1ccc2c(-c3cnn(C4CC4)c3)n[nH]c2c1` in this work. The inhibition [4] was 83.6%, the inhibition [5] was 83.4% and the half-life [6] was 3.05 h. The inhibition [7] was 67.8%, the inhibition [8] was 5.9% and the inhibition [9] was 2.5%. For the same compound, the inhibition [10] was 42%, the inhibition [11] was 99.1% and the inhibition [12] was 3.8%. For the same compound, the inhibition [13] was 87.6%, the inhibition [14] was 8.2% and the inhibition [15] was 86.9%. The inhibition [16] was 16.8%, the inhibition [17] was 4.4% and the inhibition [18] was 100%.
